ChEMBL document CHEMBL4680120, “Novel anti-Alzheimer phenol-lipoyl hybrids: Synthesis, physico-chemical characterization, and biological evaluation” (Eur J Med Chem, 2020)
Converted amounts (≈) assume the structure as drawn. The source made the active and inactive calls. No cut-off for these calls is given here.

What was measured:
[1] = system: Erythrocyte; assay: Cytoprotective activity against H2O2-induced oxidative damage in human RBC assessed as increase in cell viability measured after 72 hrs by LDH release assay; type: functional, cell-based
In short: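 Heparinized whole blood cultured with phytohemagglutinin. Cells were co-incubated with 50 or 100 μM hybrid and H2O2 (25 μM). Viability was read by MTT: lymphocytes at 2×10^5 per well, MTT 4 h at 37°C, formazan dissolved in DMSO, absorbance 570 nm. LDH release was measured on 100 μL medium with a commercial kit. Results are relative to untreated control.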

[2] = system: Erythrocyte; assay: Cytoprotective activity against H2O2-induced oxidative damage in human RBC assessed as recovery of H2O2-induced cell death at 50 to 100 uM measured after 72 hrs by LDH release assay relative to control; type: functional; conditions: dose 50-100 µM
In short: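 Heparinised human whole blood cultured in phytohemagglutinin-containing chromosome medium and co-incubated with hybrids and H2O2 at 37C for 72 h. LDH released into the culture medium was measured with a commercial kit. Triton X-100 served as positive control, with untreated cultures as reference. Cytoprotection was expressed as viability relative to control.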

[3] = Stability in simulated intestinal fluid at pH 6.8 assessed as relative difference measured after 180 mins in presence of pancreatin by HPLC analysis; type: ADME; conditions: simulated gi fluid, pH 6.8, 3 h
In short: (§1)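 Incubation in simulated gastric fluid (pH 1.2, pepsin) or simulated intestinal fluid (pH 6.8, pancreatin). Aliquots deproteinized with ice-cold acetonitrile, centrifuged at 4°C and 12000 rpm for 10 min, filtered, analyzed by HPLC. RD% = (Ci − Cf)/Ci × 100. Stable if RD < 5%. Means of three experiments.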

[4] = Stability in simulated gastric fluid at pH 1.2 assessed as relative difference measured after 15 mins in presence of pepsin by HPLC analysis; type: ADME; conditions: isolated protein, pH 1.2, 0.25 h; in short: as §1
[5] = Stability in simulated intestinal fluid at pH 6.8 assessed as relative difference measured after 120 mins in presence of pancreatin by HPLC analysis; type: ADME; conditions: simulated gi fluid, pH 6.8, 2 h; in short: as §1
[6] = system: Erythrocyte; assay: Antioxidant activity in human RBC assessed as increase in total antioxidant capacity level up to 400 ug/ml measured after 72 hrs relative to control; type: functional; conditions: dose microg/ml <=400
[7] = system: Erythrocyte; assay: Cytoprotective activity against H2O2-induced oxidative damage in human RBC assessed as increase in cell viability measured after 72 hrs by MTT assay; type: functional, cell-based
[8] = system: SH-SY5Y; assay: Neuroprotective activity against amyloid beta (1 to 42)-induced apoptosis in human SH-SY5Y cells assessed as early apoptotic cells at IC50 measured after 48 hrs by Annexin-V/Propidium iodide staining based flow cytometry (reference value: 0.74%); type: functional
[9] = Solubility of compound in water by HPLC analysis; type: physicochemical
[10] = system: SH-SY5Y; assay: Neuroprotective activity against amyloid beta (1 to 42)-induced apoptosis in human SH-SY5Y cells assessed as necrotic cells at IC50 measured after 48 hrs by Annexin-V/Propidium iodide staining based flow cytometry (reference value: 6.99%); type: functional
[11] = system: SH-SY5Y; assay: Neuroprotective activity against amyloid beta (1 to 42)-induced toxicity in human SH-SY5Y cells assessed as increase in cell viability at 1 to 250 mg/l measured after 48 hrs by LDH release assay; type: functional, cell-based; conditions: dose 1-250 mg/L
In short: (§2)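 SH-SY5Y cells grown in DMEM/F12 with 10% FBS and differentiated with retinoic acid (10 μM), seeded at 1×10^4 per well and cultured 24 h. Cells were given hybrids at 1–250 mg/L with or without Aβ1-42 (20 μM) for 48 h. MTT (5 mg/mL) added for 4 h at 37°C, DMSO solubilization, read at 570/630 nm. LDH read at 450 nm. Five independent experiments.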

[12] = Stability in simulated intestinal fluid at pH 6.8 assessed as relative difference measured after 15 mins in presence of pancreatin by HPLC analysis; type: ADME; conditions: simulated gi fluid, pH 6.8, 0.25 h; in short: as §1
[13] = system: Erythrocyte; assay: Cytoprotective activity against H2O2-induced oxidative damage in human RBC assessed as recovery of H2O2-induced cell death at 50 to 100 uM measured after 72 hrs by MTT assay relative to control; type: functional; conditions: dose 50-100 µM
[14] = system: Erythrocyte; assay: Cytoprotective activity against H2O2-induced oxidative damage in human RBC assessed as restoration of antioxidant activity at 50 to 100 uM measured after 72 hrs by TAC assay relative to control; type: functional; conditions: dose 50-100 µM
[15] = system: SH-SY5Y; assay: Neuroprotective activity against amyloid beta (1 to 42)-induced toxicity in human SH-SY5Y cells assessed as increase in cell viability at 1 to 250 mg/l measured after 48 hrs by MTT assay; type: functional, cell-based; conditions: dose 1-250 mg/L; in short: as §2
[16] = Stability in simulated gastric fluid at pH 1.2 assessed as relative difference measured after 30 mins in presence of pepsin by HPLC analysis; type: ADME; conditions: isolated protein, pH 1.2, 0.5 h; in short: as §1
[17] = Stability in simulated intestinal fluid at pH 6.8 assessed as relative difference measured after 60 mins in presence of pancreatin by HPLC analysis; type: ADME; conditions: simulated gi fluid, pH 6.8, 1 h; in short: as §1
[18] = Stability in simulated intestinal fluid at pH 6.8 assessed as relative difference measured after 30 mins in presence of pancreatin by HPLC analysis; type: ADME; conditions: simulated gi fluid, pH 6.8, 0.5 h; in short: as §1
[19] = system: Erythrocyte; assay: Cytoprotective activity against H2O2-induced oxidative damage in human RBC assessed as restoration of antioxidant activity measured after 72 hrs by TAC assay; type: functional, cell-based
[20] = system: SH-SY5Y; assay: Cytotoxicity against human SH-SY5Y cells assessed as reduction in cell viability at 1 to 250 mg/l measured after 48 hrs by MTT assay; type: cell-based; conditions: dose 1-250 mg/L; in short: as §2
[21] = Stability in simulated gastric fluid at pH 1.2 assessed as relative difference measured after 60 mins in presence of pepsin by HPLC analysis; type: ADME; conditions: isolated protein, pH 1.2, 1 h; in short: as §1
[22] = Half life in human plasma by HPLC analysis; type: ADME, cell-free
In short: (§3)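 Compound stock added to human plasma pre-warmed to 37°C and diluted with 0.02 M phosphate buffer (pH 7.4) to 80% plasma. 100 μL samples taken over time, quenched with 200 μL cold acetonitrile, centrifuged, and supernatant analyzed by HPLC. t½ and kobs are means of three experiments.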

[23] = system: SH-SY5Y; assay: Neuroprotective activity against amyloid beta (1 to 42)-induced apoptosis in human SH-SY5Y cells assessed as late apoptotic cells at IC50 measured after 48 hrs by Annexin-V/Propidium iodide staining based flow cytometry (reference value: 33.72%); type: functional
[24] = Stability in human plasma assessed as observed rate constant by HPLC analysis; type: ADME, cell-free; in short: as §3
[25] = Stability in simulated intestinal fluid at pH 6.8 assessed as hydrolysis measured immediately in presence of pancreatin by HPLC analysis; type: ADME; conditions: simulated gi fluid; in short: as §1
[26] = system: SH-SY5Y; assay: Neuroprotective activity against amyloid beta (1 to 42)-induced apoptosis in human SH-SY5Y cells assessed as decrease in DNA condensation at IC50 measured after 48 hrs by Hoechst 33258 staining based fluorescence microscopic assay; type: functional, cell-based
In short: (§4)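 Differentiated SH-SY5Y cells, 4×10^4 per well, exposed 48 h to Aβ1-42 (20 μM) with or without hybrid. Fixed in 4% paraformaldehyde for 30 min, stained with Hoechst 33258 for 15 min. Nuclear chromatin condensation and DNA fragmentation scored by fluorescence microscopy at ×200.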

[27] = system: SH-SY5Y; assay: Neuroprotective activity against amyloid beta (1 to 42)-induced apoptosis in human SH-SY5Y cells assessed as decrease in DNA fragmentation at IC50 measured after 48 hrs by Hoechst 33258 staining based fluorescence microscopic assay; type: functional, cell-based; in short: as §4
[28] = system: Erythrocyte; assay: Cytoprotective activity against H2O2-induced oxidative damage in human RBC assessed as restoration of antioxidant activity at 50 uM measured after 72 hrs by TAC assay relative to control; type: functional
[29] = system: Erythrocyte; assay: Cytoprotective activity against H2O2-induced oxidative damage in human RBC assessed as restoration of antioxidant activity at 100 uM measured after 72 hrs by TAC assay relative to control; type: functional

| Structure (SMILES) | Activity [1] | Activity [2] [%] | fold change (FC) [3] [%] | fold change (FC) [4] [%] | fold change (FC) [5] [%] | Activity [6] [%] | Activity [7] | Activity [8] [%] | solubility [9] [µg/mL] | Activity [10] [%] | Activity [11] | fold change (FC) [12] [%] | Activity [13] [%] | Activity [15] | fold change (FC) [16] [%] | fold change (FC) [17] [%] | Activity [20] | fold change (FC) [21] [%] | half-life [22] [h] | K [24] [h⁻¹] | also measured |
| --- | --- | --- | --- | --- | --- | --- | --- | --- | --- | --- | --- | --- | --- | --- | --- | --- | --- | --- | --- | --- | --- |
| O=C(CCCCC1CCSS1)NCCCNC(=O)Cc1ccc(O)c(O)c1 (stereo not drawn) | Dose-dependent effect | 0.4 | 90.2 | 15.27 | 70 | 26.5 | Dose-dependent effect | 3.88 | 235 (≈ 570 µM) | 1.23 | Active | 5.6 | 0.5 | Active | 47.45 | 56.3 | Non-Toxic | 65.48 | 9.21 | 0.08 | Activity [14]: 79.2%; fold change (FC) [18]: 30.4%; Activity [19]: Dose-dependent effect; Activity [23]: 13.72% |
| O=C(CCCCC1CCSS1)NCCCOC(=O)Cc1ccc(O)c(O)c1 (stereo not drawn) |  |  |  | 72.4 |  |  |  |  | 933 (≈ 2260 µM) |  | Active |  |  | Active | 86.54 |  | Non-Toxic | 100 | 0.75 | 0.93 | Stabilty [25]: Unstable |
| COc1ccc(CC(=O)OCCCNC(=O)CCCCC2CCSS2)cc1OC (stereo not drawn) |  |  |  | 15.23 |  |  |  |  | 110 (≈ 249 µM) |  | Active |  |  | Active | 35.89 |  | Non-Toxic | 60.98 | 0.62 | 1.146 | Stabilty [25]: Unstable |
| COc1ccc(CC(=O)NCCCNC(=O)CCCCC2CCSS2)cc1OC (stereo not drawn) | Dose-dependent effect | 0.4 | 2.09 | 2.9 | 1.32 | 4.2 | Dose-dependent effect | 3.51 | 42 (≈ 95.3 µM) | 1.66 | Active | 0.45 | 0.5 | Active | 1.89 | 0.9 | Non-Toxic | 4.03 | > 12 |  | Activity [26]: Active; Activity [27]: Active; fold change (FC) [18]: 0.73%; Activity [19]: Dose-dependent effect; Activity [23]: 16.01% |
| COc1ccc(/C=C/C(=O)OCCOCCNC(=O)CCCCC2CCSS2)cc1OC (stereo not drawn) | Dose-dependent effect | 0.4 | 40.3 | 5.6 | 31.38 | 2 | Dose-dependent effect | 2.85 | 10 (≈ 20.7 µM) | 1.6 | Active | 12.01 | 0.5 | Active | 7.35 | 27.2 | Non-Toxic | 30.76 | 17.2 | 0.042 | Activity [28]: 12.5%; fold change (FC) [18]: 21.06%; Activity [19]: Dose-dependent effect; Activity [23]: 15.39%; Activity [29]: 29.2% |
